Test results as given in ChEMBL document CHEMBL4007477, “Novel 2-phenyl-4,5,6,7-tetrahydro[b]benzothiophene analogues as selective COX-2 inhibitors: Design, synthesis, anti-inflammatory evaluation, and molecular docking studies” (Bioorg Med Chem Lett, 2017).

Key:
[1] = biological target: T1, COX1 (Prostaglandin G/H synthase 1) (Ovis aries, UniProt P05979); test: Inhibition of ovine COX1 at 60 uM using arachidonic acid as substrate preincubated for 5 mins followed by substrate addition measured after 2 mins by ADHP probe-based fluorescence assay relative to control; details: sheep, ovine COX1 enzyme
T1 sequence (P05979 whole entry): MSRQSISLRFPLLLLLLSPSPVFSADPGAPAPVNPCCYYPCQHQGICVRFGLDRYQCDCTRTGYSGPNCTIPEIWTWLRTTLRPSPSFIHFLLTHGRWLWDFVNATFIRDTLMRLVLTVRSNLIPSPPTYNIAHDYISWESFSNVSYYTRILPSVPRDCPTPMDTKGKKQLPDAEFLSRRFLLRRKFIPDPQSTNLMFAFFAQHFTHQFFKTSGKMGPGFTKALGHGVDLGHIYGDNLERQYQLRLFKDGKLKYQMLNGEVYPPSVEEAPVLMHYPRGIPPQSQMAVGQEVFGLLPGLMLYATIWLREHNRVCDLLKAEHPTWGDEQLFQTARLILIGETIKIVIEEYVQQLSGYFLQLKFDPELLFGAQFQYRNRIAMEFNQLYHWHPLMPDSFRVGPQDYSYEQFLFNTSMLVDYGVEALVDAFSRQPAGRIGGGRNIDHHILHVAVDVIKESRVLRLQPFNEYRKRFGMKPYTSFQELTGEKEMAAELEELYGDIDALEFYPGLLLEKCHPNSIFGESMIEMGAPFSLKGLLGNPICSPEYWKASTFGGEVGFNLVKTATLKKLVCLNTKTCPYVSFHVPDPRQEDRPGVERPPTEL

[2] = biological target: T2, Prostaglandin G/H synthase 2 (Homo sapiens) (UniProt P35354); details: at 60 µM
T2 sequence (whole entry): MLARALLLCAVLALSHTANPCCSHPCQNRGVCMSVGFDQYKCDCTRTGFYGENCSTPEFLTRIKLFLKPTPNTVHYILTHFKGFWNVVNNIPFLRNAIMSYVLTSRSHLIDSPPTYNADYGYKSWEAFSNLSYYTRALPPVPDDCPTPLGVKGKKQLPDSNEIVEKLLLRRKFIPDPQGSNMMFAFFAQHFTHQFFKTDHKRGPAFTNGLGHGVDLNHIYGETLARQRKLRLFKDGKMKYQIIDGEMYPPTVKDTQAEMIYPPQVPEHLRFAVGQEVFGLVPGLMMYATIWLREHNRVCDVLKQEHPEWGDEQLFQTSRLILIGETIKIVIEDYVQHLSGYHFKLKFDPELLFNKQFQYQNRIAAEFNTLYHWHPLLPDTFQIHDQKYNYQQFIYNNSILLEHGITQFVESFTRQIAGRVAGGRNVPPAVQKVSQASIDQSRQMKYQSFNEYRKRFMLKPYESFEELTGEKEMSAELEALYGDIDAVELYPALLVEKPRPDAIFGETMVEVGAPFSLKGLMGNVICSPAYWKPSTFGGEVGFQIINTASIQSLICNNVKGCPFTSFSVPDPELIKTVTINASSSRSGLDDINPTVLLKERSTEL

Rattus norvegicus [3] = test: Antiinflammatory activity in carrageenan-induced Wistar rat paw edema model assessed as rise in paw volume at 150 ug/kg administered 1 hr followed by carrageenan challenge measured at 360 mins by plethysmometer (reference value: 49.3%); type: functional
Rattus norvegicus [4] = test: Antiinflammatory activity in carrageenan-induced Wistar rat paw edema model assessed as rise in paw volume at 150 ug/kg administered 1 hr followed by carrageenan challenge measured at 180 mins by plethysmometer (reference value: 60.1%); type: functional
Rattus norvegicus [5] = test: Antiinflammatory activity in carrageenan-induced Wistar rat paw edema model assessed as rise in paw volume at 150 ug/kg administered 1 hr followed by carrageenan challenge measured at 30 mins by plethysmometer (reference value: 49.5%); type: functional
Rattus norvegicus [6] = test: Antiinflammatory activity in carrageenan-induced Wistar rat paw edema model assessed as rise in paw volume at 150 ug/kg administered 1 hr followed by carrageenan challenge measured at 60 mins by plethysmometer (reference value: 52.8%); type: functional
[7] = Cytotoxicity against mouse RAW264.7 cells assessed as cell viability at 80 uM after 24 hrs by MTT assay relative to control; type: cell-based; details: read-out: Activity
Procedure, shortened: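 MTT viability in RAW 264.7 cells after 24 h exposure to 5, 10, 20, 40, 80 and 160 µM compound.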

[8] = Selectivity index, ratio of IC50 for ovine COX1 to IC50 for human recombinant COX2
Procedure, shortened: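 Selectivity index computed as COX-1 IC₅₀ / COX-2 IC₅₀, using ovine COX-1 and human recombinant COX-2. Each IC₅₀ is a mean of two determinations.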

[9] = biological target: T3, Prostaglandin G/H synthase 1 (Ovis aries, UniProt P05979); test: Inhibition of ovine COX1 using arachidonic acid as substrate preincubated for 5 mins followed by substrate addition measured after 2 mins by ADHP probe-based fluorescence assay
T3 sequence (P05979 whole entry): T1 sequence (P05979 whole entry)

[10] = biological target: T4, Prostaglandin G/H synthase 2 (Homo sapiens, UniProt P35354); test: Inhibition of human recombinant COX2 using arachidonic acid as substrate preincubated for 5 mins followed by substrate addition measured after 2 mins by ADHP probe-based fluorescence assay
T4 sequence (P35354 whole entry): T2 sequence (whole entry)

Row | Compound | inhibition at 2 min, 60 µM [1] [%] | inhibition [2] [%] | IC50 [9] [µM] | IC50 [10] [µM] | Activity (Rattus norvegicus [3]) [%] | Activity (Rattus norvegicus [4]) [%] | Activity (Rattus norvegicus [5]) [%] | Activity (Rattus norvegicus [6]) [%] | viability at 24 h, 80 µM [7] [%] | Ratio IC50 [8]
1 | COC(=O)Cc1ccc(OC(=O)c2c(-c3ccccc3)sc3c2CCCC3)cc1 | 7.81 | 15 | – | – | – | – | – | – | – | –
2 | NS(=O)(=O)c1ccc(OC(=O)c2c(-c3ccccc3)sc3c2CCCC3)cc1 | 69.3 | 89.4 | 37 | 0.67 | 31.3 | 21.1 | 21.4 | 21.6 | 83.7 | 54.7
3 | NC(=O)Cc1ccc(OC(=O)c2c(-c3ccccc3)sc3c2CCCC3)cc1 | 1.43 | 38.3 | – | – | – | – | – | – | – | –
4 | CC(C)(C)c1ccc(OC(=O)c2c(-c3ccccc3)sc3c2CCCC3)cc1 | 8.1 | 3.1 | – | – | – | – | – | – | – | –
5 | O=C(Oc1ccccc1)c1c(-c2ccccc2)sc2c1CCCC2 | 47.1 | 97.6 | 61.2 | 0.33 | 37 | 27 | 10.6 | 30.2 | 50.8 | 184
6 | CC(=O)c1cccc(OC(=O)c2c(-c3ccccc3)sc3c2CCCC3)c1 | 73.5 | 93.5 | 29.6 | 0.31 | 30.3 | 30.5 | 28.9 | 30.8 | 64.5 | 92.7
7 | COC(=O)c1ccc(OC(=O)c2c(-c3ccccc3)sc3c2CCCC3)cc1 | 68.9 | 56.5 | – | – | – | – | – | – | – | –
8 | Cc1ccc(-c2cc(C(F)(F)F)nn2-c2ccc(S(N)(=O)=O)cc2)cc1 [CELECOXIB] | – | – | – | – | 26.6 | 19.7 | 5.8 | 16.2 | 33.9 | –
9 | CC(=O)Nc1ccc(OC(=O)c2c(-c3ccccc3)sc3c2CCCC3)cc1 | 36.8 | 75.7 | 68.8 | 1.4 | 37 | 27 | 10.6 | 30.2 | 41.3 | 48.8

Further lines, with some results ahead:

Row | inhibition at 2 min, 60 µM [1] [%] | inhibition [2] [%] | IC50 [9] [µM] | IC50 [10] [µM] | Compound | Activity (Rattus norvegicus [3]) [%] | Activity (Rattus norvegicus [4]) [%] | Activity (Rattus norvegicus [5]) [%] | Activity (Rattus norvegicus [6]) [%] | viability at 24 h, 80 µM [7] [%] | Ratio IC50 [8]
10 | 76 | 83.7 | – | – | N#Cc1ccc(OC(=O)c2c(-c3ccccc3)sc3c2CCCC3)cc1 | 28.5 | 21.4 | 13.6 | 22 | – | –
11 | 10.3 | 8.04 | – | – | CC(=O)c1ccc(OC(=O)c2c(-c3ccccc3)sc3c2CCCC3)cc1 | 54.2 | 55.2 | 24.7 | 37.1 | – | –
12 | 88.3 | 32.3 | – | – | Nc1ccc(OC(=O)c2c(-c3ccccc3)sc3c2CCCC3)cc1 | 39.9 | 44.9 | 29 | 33.1 | – | –
13 | 64 | 47.2 | – | – | Cc1ccc(OC(=O)c2c(-c3ccccc3)sc3c2CCCC3)cc1 | – | – | – | – | – | –
14 | 72.4 | 36.8 | – | – | O=C(Oc1ccc(Cl)cc1)c1c(-c2ccccc2)sc2c1CCCC2 | – | – | – | – | – | –
15 | 35.5 | 18.5 | – | – | O=C(Oc1ccc(Br)cc1)c1c(-c2ccccc2)sc2c1CCCC2 | – | – | – | – | – | –
16 | 11.6 | 10.7 | – | – | O=Cc1ccc(OC(=O)c2c(-c3ccccc3)sc3c2CCCC3)cc1 | – | – | – | – | – | –
17 | 10.7 | 41 | – | – | COc1ccc(OC(=O)c2c(-c3ccccc3)sc3c2CCCC3)cc1 | – | – | – | – | – | –
18 | 19.3 | 16.5 | – | – | O=C(Oc1ccc([N+](=O)[O-])cc1)c1c(-c2ccccc2)sc2c1CCCC2 | – | – | – | – | – | –
